Source: PubChem BioAssay
H69AR growth 86K: blocks growth of human H69AR lung tumor cells; 85,000 compounds, 6% hits; AID 598; viability, % at 10 µM; H69AR lung tumor viability, ATP luminescence, 72 h; active compounds read low;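 active means viability at or below 40%; inactive means viability above 40%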;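 further: multidrug resistant small cell line overexpressing MRP-1 efflux transporter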
Fibroblast inh: blocks proliferation of human lung fibroblasts; viability, % at 10 µM; 85,000 compounds, 1.1% hits; LL 47 human lung fibroblast viability, ATP luminescence; active compounds read low;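 active means viability at or below 50% in the single dose screen; inactive means viability above 50%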;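 further: compound exposure lasted 72 h before the ATP readout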
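test system = LL 47 human lung fibroblasts | amount = 1,150 fibroblasts seeded per well | medium = 15% FBS in IMEM | times = overnight cell rest, 72 h compound treatment at 37 °C | measured by = CellTiter-Glo luminescence measuring cellular ATP | read-out = viability percentage against median untreated-cell control | benchmarks = cell-only wells, no compound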
HCT116 bCat-KO: beta-catenin-lacking colon tumor cell growth suppression; HCT116 beta-catenin knockout viability, CellTiter-Glo, 60 h; active compounds read low; viability, % at 10 µM; 140,000 compounds, 1.5% hits; AID 818;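 active means viability at or under a set limit, the compound median less 4 SD, cut at about 6% in these data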
HUVEC prolif 384: inhibitors of human endothelial cell proliferation | AID 648 | 86,000 compounds, 1.1% hits | viability, % at 10 µM (by protocol) | HUVEC proliferation, CellTiter-Glo luminescence, 72 h; active compounds read low;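 active means viability at or below 30%; inactive means viability above 30%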
PTEN del growth: PTEN-deleted cell growth suppression | HCT116 PTEN-null viability, CellTiter-Glo, 60 h; active compounds read low | viability, % at 10 µM | 140,000 compounds, 1.2% hits | AID 827;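 active means viability at or below a set limit, 4 SD under the median of all tested compounds, cut at about 3.7% in these data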;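 further: PTEN knockout HCT116 line with beta catenin targeted HCT116 as companion control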
Numbers stand for hits. The sample as a whole holds a higher share of hits than the screen did.

Cc1c(C#N)c(N=CN(C)C)c(C(=O)c2ccccc2)n1-c1ccc(Br)cc1 was read as H69AR growth 86K 20, Fibroblast inh inactive, HCT116 bCat-KO inactive, HUVEC prolif 384 inactive and PTEN del growth inactive.
`COc1ccccc1-c1cc(C(=O)Nc2cc(C)nn2-c2ccccc2)no1` gave H69AR growth 86K 27.1, Fibroblast inh inactive, HCT116 bCat-KO inactive, HUVEC prolif 384 inactive and PTEN del growth inactive.
For Cc1ccc(NC2=CC(=O)C(=O)c3ccccc32)cc1 the results were H69AR growth 86K 3.4, Fibroblast inh 7.3, HCT116 bCat-KO 1.2, HUVEC prolif 384 6.5 and PTEN del growth 0.6.
For Cc1c(C(=O)Nc2ccc(F)cc2)oc2ccc(S(=O)(=O)N3CCC4(CC3)OCCO4)cc12 the results were H69AR growth 86K 33, Fibroblast inh inactive, HCT116 bCat-KO inactive, HUVEC prolif 384 inactive and PTEN del growth inactive.
CCCCNC(=O)c1ccc2c(SCC(=O)O)c3c(nc2c1)CCCC3 was read as HCT116 bCat-KO inactive and PTEN del growth inactive.
For CC(C)N=c1scc(-c2ccco2)n1/N=C/c1ccc(O)c(O)c1 the results were H69AR growth 86K 31, Fibroblast inh 48, HCT116 bCat-KO inactive, HUVEC prolif 384 inactive and PTEN del growth inactive.
Cc1ccc(C)c(Cc2c(C)nc3c(C(=O)NCc4ccc5c(c4)OCO5)cnn3c2C)c1 was read as H69AR growth 86K inactive, Fibroblast inh inactive, HCT116 bCat-KO inactive, HUVEC prolif 384 inactive and PTEN del growth inactive.
CCn1c2ccccc2c2nnc(SCCCn3c(=O)[nH]c4ccccc43)nc21 was read as H69AR growth 86K 22.5, Fibroblast inh inactive, HCT116 bCat-KO inactive, HUVEC prolif 384 inactive and PTEN del growth inactive.
For CCCCC(CC)C(=O)NCc1ccc(F)cc1 (centres undefined) the results were HCT116 bCat-KO inactive and PTEN del growth inactive.
For CCNC(=O)n1nccc1C(C)Oc1ccccc1 (centres undefined) the results were HCT116 bCat-KO inactive and PTEN del growth inactive.
For COc1ccc2nc(SCC(=O)Nc3ccc(S(=O)(=O)N4CCCC4)cc3)c(C#N)cc2c1 the results were H69AR growth 86K 6.0, Fibroblast inh inactive, HCT116 bCat-KO inactive, HUVEC prolif 384 inactive and PTEN del growth inactive.
For Cc1cc(C)n(-c2nc3ccccc3nc2N2CCC(C)CC2)n1 the results were H69AR growth 86K inactive, Fibroblast inh inactive, HCT116 bCat-KO inactive, HUVEC prolif 384 inactive and PTEN del growth inactive.
For N#C/C(=C/c1ccc(Br)o1)C(N)=O the results were H69AR growth 86K 33.0, Fibroblast inh inactive, HCT116 bCat-KO inactive, HUVEC prolif 384 inactive and PTEN del growth inactive.
For CN1/C(=C\C(=O)c2cccs2)C(C)(C)c2ccccc21 the results were HCT116 bCat-KO inactive and PTEN del growth inactive.
For COc1ccc(/C=C/c2nc3ccccc3n2Cc2ccccc2OC)cc1 the results were HCT116 bCat-KO 1.9 and PTEN del growth 2.8.
CCCC(=O)Nc1cccc(-c2nc3cc(C)c(C)cc3o2)c1 was read as H69AR growth 86K 13.9, Fibroblast inh inactive, HCT116 bCat-KO inactive, HUVEC prolif 384 inactive and PTEN del growth inactive.
`COc1ccc(-c2cc(C(=O)OCC(=O)Nc3cc(C)on3)c3ccccc3n2)cc1OC` gave HCT116 bCat-KO inactive and PTEN del growth inactive.
For COc1ccc(C2C(C#N)=C(N)N(c3cccnc3)C3=C2C(=O)CC(C)(C)C3)cc1OC (centres undefined) the results were HCT116 bCat-KO inactive and PTEN del growth inactive.
Screening COC(=O)CSC1=C(C#N)C(c2ccsc2)CC(=O)N1 (centres undefined) returned H69AR growth 86K 37.9, Fibroblast inh inactive, HCT116 bCat-KO inactive, HUVEC prolif 384 inactive and PTEN del growth inactive.
`CC(c1nc2ccccc2c(=O)[nH]1)N1CCN(C)CC1` (centres undefined) gave H69AR growth 86K inactive, Fibroblast inh inactive, HCT116 bCat-KO inactive, HUVEC prolif 384 inactive and PTEN del growth inactive.
For CCOC(=O)N1CCC(NC(=O)c2cc3c(-c4cccc(OC)c4)nn(C)c3s2)CC1 the results were H69AR growth 86K 10, Fibroblast inh inactive, HCT116 bCat-KO inactive, HUVEC prolif 384 inactive and PTEN del growth inactive.
For CS(=O)(=O)n1nc(C(=O)N2CCOCC2)nc1N the results were HCT116 bCat-KO inactive and PTEN del growth inactive.
`CCc1c(C)nc(Nc2nc(C)c3cc(OC)ccc3n2)[nH]c1=O` gave H69AR growth 86K 27.9, Fibroblast inh inactive, HCT116 bCat-KO inactive, HUVEC prolif 384 inactive and PTEN del growth inactive.
For Cc1ccc(OCc2n[nH]c(=S)n2C2CCCCC2)cc1 the results were H69AR growth 86K 36.6, Fibroblast inh inactive, HCT116 bCat-KO inactive, HUVEC prolif 384 inactive and PTEN del growth inactive.
Cc1c(Cl)ccc2sc(NC(=O)CN3C(=O)c4ccccc4C3=O)nc12 was read as HCT116 bCat-KO 0.8 and PTEN del growth 0.5.
Screening CCOC(=O)c1cnc2c(C)c(Cl)ccc2c1Nc1ccc(S(=O)(=O)Nc2ncccn2)cc1 returned HCT116 bCat-KO inactive and PTEN del growth inactive.
Screening O=C(CSc1cn(CCNC(=O)c2ccc3ccccc3c2)c2ccccc12)NCc1ccco1 returned H69AR growth 86K 9.6, Fibroblast inh inactive, HCT116 bCat-KO inactive, HUVEC prolif 384 inactive and PTEN del growth inactive.
`COc1cccc(C2=CC(c3cccc(OC)c3OC)n3nnnc3N2)c1` (centres undefined) gave HCT116 bCat-KO inactive and PTEN del growth inactive.
O=C(COc1c(Cl)cc(Cl)cc1Cl)c1ccc(Cl)cc1 was read as HCT116 bCat-KO inactive and PTEN del growth inactive.
Screening CC(=O)Nc1ccc(S(=O)(=O)N2CCN(c3cc(C)nc4ccccc34)CC2)cc1 returned H69AR growth 86K inactive, Fibroblast inh inactive, HCT116 bCat-KO inactive, HUVEC prolif 384 inactive and PTEN del growth inactive.
For C=CCn1c(COc2cccc(C)c2)nnc1SCC(=O)c1c[nH]c2c(CC)cccc12 the results were HCT116 bCat-KO inactive and PTEN del growth inactive.
O=C(Nc1nnc(-c2ccc3c(c2)CCCC3)o1)c1ccc(Cl)cc1Cl was read as H69AR growth 86K inactive, Fibroblast inh inactive, HCT116 bCat-KO inactive, HUVEC prolif 384 28.6 and PTEN del growth inactive.
Screening CCCS(=O)(=O)C(=C(Nc1ccccc1)Nc1ccccc1)S(=O)(=O)CCC returned H69AR growth 86K 30, Fibroblast inh inactive, HCT116 bCat-KO inactive, HUVEC prolif 384 inactive and PTEN del growth inactive.
Screening CCC(C)C(=O)Nc1ccc(OC)cc1[N+](=O)[O-] (centres undefined) returned HCT116 bCat-KO inactive and PTEN del growth inactive.
Cc1cc(NC(=O)CSc2nnc(-c3ccc4c(c3)OCCO4)o2)no1 was read as H69AR growth 86K 2.4, Fibroblast inh inactive, HCT116 bCat-KO inactive, HUVEC prolif 384 inactive and PTEN del growth inactive.
`Cc1nc2c3ccccc3nc(SCC(=O)c3ccc(Cl)cc3)n2n1` gave HCT116 bCat-KO inactive and PTEN del growth inactive.
Screening N#C/C(=N\Nc1cccc2ccccc12)c1nnc2n1CCCCC2 returned HCT116 bCat-KO inactive and PTEN del growth inactive.
For CCN1C(=O)/C(=C2\SC(=S)N(CCCOC)C2=O)c2ccccc21 the results were H69AR growth 86K 31.4, Fibroblast inh inactive, HCT116 bCat-KO inactive, HUVEC prolif 384 inactive and PTEN del growth inactive.
